Measurements published in ChEMBL document CHEMBL4138048, “Synthesis of substituted 2H-benzo[e]indazole-9-carboxylate as a potent antihyperglycemic agent that may act through IRS-1, Akt and GSK-3β pathways” (Medchemcomm, 2017).
Activity calls are given as the source filed them. The rule behind the calls is not given here.

Test system: L6
Experiment: Stimulation of [3H]2-deoxyglucose uptake in rat L6 cells at 10 uM incubated for 16 hrs by scintillation counting method
Type: functional, cell-based
In short: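 L6 myotubes incubated with the compound […]; insulin at 100 nM for 20 min served as the positive control. Uptake of ³H-2-deoxyglucose measured and expressed as fold stimulation relative to the control condition.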

COC(=O)c1c(SC)cc(-c2ccc(Cl)cc2)c2c1-c1cn(-c3ccccc3)nc1CC2
Activity: inactive
